# Measured values: ChEMBL document CHEMBL3259708, “Thienoquinolines as novel disruptors of the PKCε/RACK2 protein-protein interaction” (J Med Chem, 2014)
# The source made the active and inactive calls. The calls are words filed in the database; no cut-off is given here.
# What was measured:
# [1] = target: T1, Protein kinase C epsilon type (Homo sapiens) (UniProt Q02156); assay: (§1) Inhibition of recombinant PKCepsilon (unknown origin)-MBP-tagged RACK2 interaction after 1 hr by ELISA-based assay relative to untreated control; parameters: residual binding, % of control: concentration or dose not given beside the values; conditions: for residual binding, % of control: values are per cent of control
# T1 sequence (whole entry): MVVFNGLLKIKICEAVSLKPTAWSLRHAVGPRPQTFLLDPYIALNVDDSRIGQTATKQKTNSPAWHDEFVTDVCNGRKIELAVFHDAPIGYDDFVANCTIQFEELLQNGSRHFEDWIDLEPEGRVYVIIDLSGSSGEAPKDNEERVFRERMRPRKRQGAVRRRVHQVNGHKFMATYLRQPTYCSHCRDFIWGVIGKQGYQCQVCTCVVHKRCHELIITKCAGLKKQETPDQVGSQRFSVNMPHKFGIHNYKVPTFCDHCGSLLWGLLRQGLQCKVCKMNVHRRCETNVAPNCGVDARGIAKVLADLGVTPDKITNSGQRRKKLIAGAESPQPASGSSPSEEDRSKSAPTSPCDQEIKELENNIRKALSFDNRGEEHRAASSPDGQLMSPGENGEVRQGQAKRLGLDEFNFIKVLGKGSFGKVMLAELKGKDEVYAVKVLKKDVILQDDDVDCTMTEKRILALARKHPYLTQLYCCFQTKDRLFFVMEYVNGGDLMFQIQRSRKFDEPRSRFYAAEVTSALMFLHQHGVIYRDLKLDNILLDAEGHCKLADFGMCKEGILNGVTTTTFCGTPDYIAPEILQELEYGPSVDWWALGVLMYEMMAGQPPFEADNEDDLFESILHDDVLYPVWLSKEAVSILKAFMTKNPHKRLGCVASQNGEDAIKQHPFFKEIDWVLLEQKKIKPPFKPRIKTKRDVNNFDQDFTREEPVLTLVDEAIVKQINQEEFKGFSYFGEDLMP
# Method in brief: (§2)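 ELISA: plates coated with 100 ng recombinant PKCε in 20 mM Tris-HCl/100 mM NaCl pH 7.5 overnight at 4 °C, blocked with 3% BSA; PKCε activated 10 min at 30 °C with 60 μg/mL phosphatidylserine and 100 nM TPA; RACK2-MBP preincubated with agent 30 min, then 500 ng added for 1 h binding; anti-RACK2/HRP detection, ABTS at 420 nm; four experiments, quadruplicates, normalized to control; IC50 via CalcuSyn.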
# [2] = target: T2, Protein kinase C epsilon type (Homo sapiens, UniProt Q02156); assay: as §1; method in brief: as §2
# T2 sequence (Q02156 whole entry): T1 sequence (whole entry)
# [3] = target: T1, Protein kinase C epsilon type (Homo sapiens); assay: Inhibition of recombinant PKCepsilon (unknown origin)-MBP-tagged RACK2 interaction at 10 uM after 1 hr by ELISA-based assay relative to untreated control; conditions: values are per cent of control; method in brief: as §2
# [4] = target: Protein kinase C beta type (Homo sapiens) (UniProt P05771); assay: Inhibition of recombinant GST-tagged PKCbeta2 (unknown origin)-His-tagged RACK1 interaction after 1 hr by ELISA-based assay relative to untreated control
# Method in brief: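 ELISA: 200 ng His-tagged RACK1 coated overnight at 4 °C; agent added 30 min at room temperature; 500 ng GST-PKCβII activated with CaCl2, phosphatidylserine and TPA for 10 min, then bound 1 h; detected with anti-GST and HRP secondary, ABTS colour at 420 nm.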
# [5] = target: T1, Protein kinase C epsilon type (Homo sapiens); assay: Inhibition of PKCepsilon translocation to cell membrane in human PC3 cells at 25 to 50 uM by densitometric analysis; type: cell-based; conditions: PC-3
# Method in brief: (§3)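 PC-3 cells starved 16 h, agent 30 min, then 50 nM TPA 5 min; lysed and split into cytosolic and membrane fractions; Western blot for PKCε, PKCε pSer729 or PKCδ, with IGFI-βR (membrane) and GAPDH (cytosol) loading controls; densitometry of four independent experiments, normalized to control, t test.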
# [6] = target: T1, Protein kinase C epsilon type (Homo sapiens); assay: Inhibition of TPA-induced PKCepsilon Ser729 phosphorylation in human PC3 cell membrane at 25 to 50 uM by densitometric analysis; type: cell-based; conditions: PC-3; method in brief: as §3
# [7] = target: T1, Protein kinase C epsilon type (Homo sapiens); assay: Inhibition of phosphorylated form of PKCepsilon translocation to cell membrane in human PC3 cells at 25 to 50 uM by densitometric analysis; type: cell-based; conditions: PC-3; method in brief: as §3
# [8] = target: Protein kinase C delta type (Homo sapiens) (UniProt Q05655); assay: Inhibition of PKCdelta translocation to cell membrane in human PC3 cells at 25 to 50 uM by densitometric analysis; type: cell-based; conditions: PC-3; method in brief: as §3
# [9] = target: T1, Protein kinase C epsilon type (Homo sapiens); assay: Inhibition of TPA-induced PKCepsilon translocation to cell membrane in human PC3 cells at 50 uM by immunofluorescence analysis; type: cell-based; conditions: PC-3
# Method in brief: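 PC-3 cells on poly-L-lysine coverslips treated with agent 30 min then 100 nM TPA 5 min; fixed in 4% paraformaldehyde/4% sucrose, permeabilized, stained for PKCε with fluorescent secondary, imaged by microscopy; three independent experiments.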
# [10] = target: T1, Protein kinase C epsilon type (Homo sapiens); assay: (§4) Inhibition of PKCepsilon-induced phosphorylation of Elk1 in human HeLa cells after 4 hrs by luciferase reporter gene assay; type: cell-based
# Method in brief: (§5)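 PathDetect HeLa-HLR Elk-1 trans-reporting cells (200 000/well, grown 24 h) starved 16 h in 0.5% FBS medium; agent 30 min, 50 nM TPA 5 min, washed, then 4 h in starvation medium with agent; luciferase read on 20 μg lysate protein; mean ±SD of three experiments normalized to control; IC50 by CalcuSyn.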
# [11] = target: T2, Protein kinase C epsilon type; assay: as §4; type: cell-based; method in brief: as §5
# [12] = target: T1, Protein kinase C epsilon type (Homo sapiens); assay: Inhibition of PKCepsilon-induced phosphorylation of MARCKS in human HeLa cells at 50 uM by SDS-PAGE analysis; type: cell-based
# Method in brief: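 HeLa cells serum-starved 16 h, treated with 50 μM agent for 30 min with 100 nM TPA for the last 10 min; 150 μg lysate protein on SDS 8–16% gels, blotted for MARCKS pSer152/156 with tubulin loading control; densitometry of three independent experiments.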
# [13] = test system: HeLa; assay: Antiproliferative activity against human HeLa cells expressing luciferase gene up to 50 uM; type: cell-based
# Method in brief: (§6)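 HeLa-HLR and PC-3 cells seeded ~10 000/well; agent added after 4 h at various concentrations for 72 h; growth read by SRB assay; mean ±SD of three independent experiments, triplicate samples each.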
# [14] = test system: PC-3; assay: Antiproliferative activity against human PC3 cells expressing luciferase gene up to 50 uM; type: cell-based; method in brief: as §6
# [15] = test system: HeLa; assay: Antimigratory activity against human HeLa cells expressing doxycycline-inducible PKCepsilon at 25 uM after 24 hrs by scratch migration assay; type: functional, cell-based
# Method in brief: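 HeLa cells carrying doxycycline-inducible constitutively active PKCε grown to log phase; ~1 mm scratch made in monolayer with pipet tip, washed with PBS, then given 2 μg/mL doxycycline plus 25 μM test agent for 24 h; controls untreated or doxycycline plus DMSO; gap closure viewed by microscope.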
# [16] = test system: HeLa; assay: Antiinvasive activity against human HeLa cells expressing doxycycline-inducible PKCepsilon at 25 uM after 24 hrs; type: functional, cell-based
# Method in brief: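 Invasion of HeLa cells carrying doxycycline-inducible constitutively active PKCε, PKCε expression induced with doxycycline, through reconstituted basement membrane matrix using a commercial invasion kit per manufacturer; mean of three experiments, normalized to control (100%), t test.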
# [17] = species: Gallus gallus; assay: Antiangiogenic activity in chicken egg assessed as inhibition of VEGF-induced angiogenesis at 10 ng after 5 days by microscopic analysis; type: functional
# Method in brief: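 Hen eggs incubated 3 days at 37 °C, opened, incubated 7 more days; VEGF and test agent added on day 10; after 5 further days, vessel formation inspected by microscope.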
# [18] = target: Protein kinase C alpha type (Homo sapiens) (UniProt P17252); assay: Inhibition of PKCalpha (unknown origin) at 50 uM
# [19] = target: Protein kinase C beta type (Homo sapiens) (UniProt P05771); assay: Inhibition of PKCbeta1 (unknown origin) at 50 uM
# [20] = target: Protein kinase C eta type (Homo sapiens) (UniProt P24723); assay: Inhibition of PKCeta (unknown origin) at 50 uM
# [21] = target: Tyrosine-protein kinase BTK (Homo sapiens) (UniProt Q06187); assay: Inhibition of BTK (unknown origin) at 25 uM; values are per cent of control
# [22] = target: Mitogen-activated protein kinase 3 (Homo sapiens) (UniProt P27361); assay: Inhibition of ERK1 (unknown origin) at 25 uM; values are per cent of control
# [23] = target: Serine/threonine-protein kinase pim-3 (Homo sapiens) (UniProt Q86V86); assay: Inhibition of PIM3 (unknown origin) at 25 uM; values are per cent of control
# [24] = target: Ribosomal protein S6 kinase alpha-3 (Homo sapiens) (UniProt P51812); assay: Inhibition of RSK2 (unknown origin) at 25 uM; values are per cent of control
# [25] = target: T3, NUAK family SNF1-like kinase 1 (Homo sapiens) (UniProt O60285); assay: Inhibition of NUAK1 (unknown origin) at 25 uM; values are per cent of control
# T3 sequence (whole entry): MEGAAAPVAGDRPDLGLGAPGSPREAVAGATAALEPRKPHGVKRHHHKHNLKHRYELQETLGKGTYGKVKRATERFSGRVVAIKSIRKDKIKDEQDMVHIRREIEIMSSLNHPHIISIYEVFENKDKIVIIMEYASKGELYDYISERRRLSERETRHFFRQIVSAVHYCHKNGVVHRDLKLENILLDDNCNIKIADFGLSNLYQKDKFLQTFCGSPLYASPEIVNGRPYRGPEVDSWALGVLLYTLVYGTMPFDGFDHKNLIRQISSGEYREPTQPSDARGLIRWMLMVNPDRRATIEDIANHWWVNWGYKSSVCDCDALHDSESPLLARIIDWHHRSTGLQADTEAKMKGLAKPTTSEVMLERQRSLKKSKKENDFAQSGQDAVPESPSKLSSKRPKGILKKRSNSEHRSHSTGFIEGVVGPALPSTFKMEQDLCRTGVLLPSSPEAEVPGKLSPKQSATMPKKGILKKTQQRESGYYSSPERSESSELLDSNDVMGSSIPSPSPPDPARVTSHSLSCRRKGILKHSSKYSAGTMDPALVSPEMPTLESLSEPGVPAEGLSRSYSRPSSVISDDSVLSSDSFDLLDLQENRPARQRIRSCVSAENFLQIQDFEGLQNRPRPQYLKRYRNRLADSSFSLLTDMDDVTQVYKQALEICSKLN
# [26] = target: T1, Protein kinase C epsilon type (Homo sapiens); assay: Inhibition of recombinant PKCepsilon (unknown origin)-MBP-tagged RACK2 interaction at 25 uM after 1 hr by ELISA-based assay relative to untreated control; values are per cent of control
# Protein kinase C beta type (Homo sapiens), sequence (P05771 2-671 limits assumed): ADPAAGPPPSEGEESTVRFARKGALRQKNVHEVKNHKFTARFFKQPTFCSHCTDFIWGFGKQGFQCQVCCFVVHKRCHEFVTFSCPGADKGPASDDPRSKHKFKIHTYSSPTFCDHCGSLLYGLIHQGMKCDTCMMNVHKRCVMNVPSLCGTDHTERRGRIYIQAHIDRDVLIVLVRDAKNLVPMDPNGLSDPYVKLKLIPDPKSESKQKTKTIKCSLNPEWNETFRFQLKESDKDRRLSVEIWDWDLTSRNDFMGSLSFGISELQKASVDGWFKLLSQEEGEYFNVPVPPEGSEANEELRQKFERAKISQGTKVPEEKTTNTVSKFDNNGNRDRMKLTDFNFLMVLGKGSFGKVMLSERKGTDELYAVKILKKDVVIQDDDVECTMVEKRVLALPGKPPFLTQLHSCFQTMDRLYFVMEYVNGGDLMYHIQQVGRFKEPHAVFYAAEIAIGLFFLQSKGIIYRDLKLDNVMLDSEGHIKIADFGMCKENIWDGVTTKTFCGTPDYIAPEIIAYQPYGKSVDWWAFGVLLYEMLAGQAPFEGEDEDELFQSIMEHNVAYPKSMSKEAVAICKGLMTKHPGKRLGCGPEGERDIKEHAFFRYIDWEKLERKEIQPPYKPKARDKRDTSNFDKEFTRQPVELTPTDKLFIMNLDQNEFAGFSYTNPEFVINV
# Ribosomal protein S6 kinase alpha-3 (Homo sapiens), sequence (P51812 whole entry): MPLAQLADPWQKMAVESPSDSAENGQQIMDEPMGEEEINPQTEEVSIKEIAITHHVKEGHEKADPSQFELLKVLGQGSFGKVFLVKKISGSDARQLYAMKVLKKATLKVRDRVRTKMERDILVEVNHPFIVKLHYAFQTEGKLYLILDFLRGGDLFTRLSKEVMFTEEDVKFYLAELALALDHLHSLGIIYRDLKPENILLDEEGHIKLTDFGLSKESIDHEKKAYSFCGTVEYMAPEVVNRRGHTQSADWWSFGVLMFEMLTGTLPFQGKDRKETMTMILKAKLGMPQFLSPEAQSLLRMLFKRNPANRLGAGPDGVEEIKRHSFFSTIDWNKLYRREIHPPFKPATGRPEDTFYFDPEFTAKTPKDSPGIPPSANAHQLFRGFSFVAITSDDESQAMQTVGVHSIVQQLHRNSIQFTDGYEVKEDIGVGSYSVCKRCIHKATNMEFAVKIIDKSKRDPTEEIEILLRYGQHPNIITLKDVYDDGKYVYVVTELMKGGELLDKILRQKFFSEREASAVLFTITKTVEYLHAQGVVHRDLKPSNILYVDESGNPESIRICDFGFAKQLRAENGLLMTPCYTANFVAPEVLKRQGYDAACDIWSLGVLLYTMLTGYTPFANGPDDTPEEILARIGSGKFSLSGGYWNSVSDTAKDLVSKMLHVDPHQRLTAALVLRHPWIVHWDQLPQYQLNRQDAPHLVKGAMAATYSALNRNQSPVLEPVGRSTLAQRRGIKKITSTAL
# Tyrosine-protein kinase BTK (Homo sapiens), sequence (Q06187 whole entry): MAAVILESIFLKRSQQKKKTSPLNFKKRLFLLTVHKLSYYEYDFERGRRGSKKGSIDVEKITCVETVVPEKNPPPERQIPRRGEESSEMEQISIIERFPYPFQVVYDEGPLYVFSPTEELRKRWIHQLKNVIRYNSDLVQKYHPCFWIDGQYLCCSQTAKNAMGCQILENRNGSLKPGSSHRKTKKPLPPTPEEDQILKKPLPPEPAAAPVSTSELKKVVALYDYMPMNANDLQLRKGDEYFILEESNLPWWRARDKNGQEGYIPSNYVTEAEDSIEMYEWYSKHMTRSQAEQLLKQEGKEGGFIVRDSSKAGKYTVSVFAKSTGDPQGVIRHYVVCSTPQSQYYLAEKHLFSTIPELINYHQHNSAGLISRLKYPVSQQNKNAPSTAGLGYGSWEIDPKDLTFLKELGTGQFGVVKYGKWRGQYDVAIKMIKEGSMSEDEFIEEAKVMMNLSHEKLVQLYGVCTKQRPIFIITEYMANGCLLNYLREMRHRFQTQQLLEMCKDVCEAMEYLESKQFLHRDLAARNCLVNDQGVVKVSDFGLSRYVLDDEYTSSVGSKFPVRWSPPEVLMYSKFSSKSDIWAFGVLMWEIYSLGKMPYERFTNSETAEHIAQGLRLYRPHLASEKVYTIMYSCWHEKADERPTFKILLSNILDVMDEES
# Mitogen-activated protein kinase 3 (Homo sapiens), sequence (P27361 whole entry): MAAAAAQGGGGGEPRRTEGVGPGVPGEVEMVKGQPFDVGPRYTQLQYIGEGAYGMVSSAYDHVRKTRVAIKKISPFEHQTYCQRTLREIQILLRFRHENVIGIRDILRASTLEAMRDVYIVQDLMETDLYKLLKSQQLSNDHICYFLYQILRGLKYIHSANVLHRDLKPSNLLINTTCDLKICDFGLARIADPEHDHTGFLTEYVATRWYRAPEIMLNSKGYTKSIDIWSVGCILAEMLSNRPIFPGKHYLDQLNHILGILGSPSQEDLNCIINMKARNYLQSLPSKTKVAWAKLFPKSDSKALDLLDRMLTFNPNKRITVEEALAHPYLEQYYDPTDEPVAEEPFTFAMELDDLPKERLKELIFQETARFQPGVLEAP
# Protein kinase C eta type (Homo sapiens), sequence (P24723 whole entry): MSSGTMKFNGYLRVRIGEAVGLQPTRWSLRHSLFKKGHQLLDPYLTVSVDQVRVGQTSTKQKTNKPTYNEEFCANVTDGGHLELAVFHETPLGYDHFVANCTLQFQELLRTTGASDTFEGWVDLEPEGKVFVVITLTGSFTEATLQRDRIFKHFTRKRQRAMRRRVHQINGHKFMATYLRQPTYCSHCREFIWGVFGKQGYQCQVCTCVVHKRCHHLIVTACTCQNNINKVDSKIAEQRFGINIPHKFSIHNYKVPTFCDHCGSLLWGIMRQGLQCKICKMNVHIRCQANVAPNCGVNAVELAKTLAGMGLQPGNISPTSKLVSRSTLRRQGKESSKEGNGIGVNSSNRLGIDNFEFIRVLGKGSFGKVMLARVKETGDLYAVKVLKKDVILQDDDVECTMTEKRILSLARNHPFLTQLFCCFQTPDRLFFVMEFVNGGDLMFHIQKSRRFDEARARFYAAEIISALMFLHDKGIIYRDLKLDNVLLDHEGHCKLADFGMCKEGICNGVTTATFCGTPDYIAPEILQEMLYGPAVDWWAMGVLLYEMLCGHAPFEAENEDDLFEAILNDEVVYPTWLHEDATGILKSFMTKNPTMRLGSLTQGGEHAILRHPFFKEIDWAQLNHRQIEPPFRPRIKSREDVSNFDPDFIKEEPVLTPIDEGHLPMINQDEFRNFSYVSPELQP
# Protein kinase C delta type (Homo sapiens), sequence (Q05655 whole entry, looked up): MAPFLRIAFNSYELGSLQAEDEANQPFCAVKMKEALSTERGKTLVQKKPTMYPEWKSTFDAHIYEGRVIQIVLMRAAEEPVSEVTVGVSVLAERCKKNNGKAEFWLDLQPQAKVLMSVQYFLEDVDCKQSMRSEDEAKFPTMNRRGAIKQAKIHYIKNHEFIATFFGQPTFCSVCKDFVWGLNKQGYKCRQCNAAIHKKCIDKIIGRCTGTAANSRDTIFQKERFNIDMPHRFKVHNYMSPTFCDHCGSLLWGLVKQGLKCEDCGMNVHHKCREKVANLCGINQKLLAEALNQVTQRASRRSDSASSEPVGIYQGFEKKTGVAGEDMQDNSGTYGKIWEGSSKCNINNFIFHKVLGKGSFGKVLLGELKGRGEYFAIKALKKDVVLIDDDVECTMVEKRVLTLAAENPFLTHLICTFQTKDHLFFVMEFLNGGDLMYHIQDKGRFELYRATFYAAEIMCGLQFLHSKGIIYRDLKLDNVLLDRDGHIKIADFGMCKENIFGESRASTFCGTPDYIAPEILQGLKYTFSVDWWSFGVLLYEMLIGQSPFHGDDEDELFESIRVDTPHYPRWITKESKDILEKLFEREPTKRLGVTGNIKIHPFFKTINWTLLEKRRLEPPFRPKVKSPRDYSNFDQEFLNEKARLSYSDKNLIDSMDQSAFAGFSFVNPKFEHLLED
structure (smiles),measurement,setting,value
C/C(=N\OCC(=O)O)c1cccc(NC(=O)c2sc3nc4cc5c(cc4cc3c2N)OCCO5)c1,"residual binding, % of control",[1],59.3%
CC(=O)c1cccc(NC(=O)c2sc3nc4cc5c(cc4cc3c2N)OCCO5)c1,inhibition,[1],Dose-dependent effect
same,IC50,[2],5.9 µM
same,"residual binding, % of control",[3],23.6%
same,inhibition,[4],inactive
same,inhibition,[5],Active
same,inhibition,[6],inactive
same,inhibition,[7],Active
same,inhibition,[8],inactive
same,inhibition,[9],Active
same,inhibition,[10],Dose-dependent effect
same,IC50,[11],11.2 µM
same,inhibition,[12],Active
same,Activity,[13],Non-toxic
same,Activity,[14],Non-toxic
same,inhibition,[15],Active
same,inhibition,[16],Active
same,inhibition,[17],Active
same,inhibition,[18],80%
same,inhibition,[19],80%
same,inhibition,[20],80%
same,residual activity,[21],42%
same,residual activity,[22],55%
same,residual activity,[23],46%
same,residual activity,[24],27%
same,residual activity,[25],49%
same,residual activity,[26],13.3%
C/C(=N\O)c1cccc(NC(=O)c2sc3nc4cc5c(cc4cc3c2N)OCCO5)c1,"residual binding, % of control",[1],46.2%
CO/N=C(\C)c1cccc(NC(=O)c2sc3nc4cc5c(cc4cc3c2N)OCCO5)c1,"residual binding, % of control",[1],48.3%
Nc1c(C(=O)Nc2cccc(Cl)c2)sc2nc3cc4c(cc3cc12)OCCO4,"residual binding, % of control",[1],58%
COc1ccc(NC(=O)c2sc3nc4ccccc4cc3c2N)cc1,"residual binding, % of control",[1],42.7%
CC(=O)c1cccc(NC(=O)c2sc3nc4cc5c(cc4cc3c2N)OCO5)c1,"residual binding, % of control",[1],58.9%
CCOC(=O)Cc1csc(NC(=O)c2sc3nc4ccc(OCC)cc4cc3c2N)n1,"residual binding, % of control",[1],32.4%
CCOc1ccc2nc3sc(C(=O)Nc4ccc(F)cc4)c(N)c3cc2c1,"residual binding, % of control",[1],60.5%
CC(=O)c1cccc(NC(=O)c2cc3cc4cc5c(cc4nc3s2)OCCO5)c1,"residual binding, % of control",[1],64.9%
CC(=O)c1cccc(NC(=O)c2cc3cc4cc5c(cc4nc3s2)OCO5)c1,"residual binding, % of control",[1],51.2%
O=C1NC(=O)N(Cc2ccccc2)C(=O)/C1=C\c1ccc2c(c1)OCO2,IC50,[2],28.5 µM
